Results collected from several papers.
Lines come from different studies, so protocols differ. ≈ marks a conversion by molar mass, not a printed value.

Compound	target or system	assay	setting	quantity	value
O=C1OC[C@H]2OC(O)[C@H](O)[C@@H](O)[C@@H]2OC(=O)c2cc(O)c(O)c(O)c2-c2c(O)c(O)c3oc(=O)c4c(c(O)c(O)c5oc(=O)c2c3c54)-c2c1cc(O)c(O)c2O (mixture of isomers)	Streptococcus mutans	microbial killing, broth dilution	–	MBC	400 µg/mL
CCOc1ccc(Nc2c3c(nc4ccccc24)CCC3)cc1	Leishmania infantum	parasite growth, MTT	promastigote	IC50	640 nM
Cc1nc(Nc2ncc(C(=O)Nc3c(C)cccc3Cl)s2)cc(N2CC[C@H](O)C2)n1	JVM13	cell growth or viability, ATP luminescence	10 µM, 72 h	inhibition	32%
Oc1cc(O)c2c(c1)O[C@H](c1cc(O)c(O)c(O)c1)[C@@H](O)C2	Streptococcus mutans	microbial killing, broth dilution	–	MBC	400 µg/mL (≈ 1310 µM)
CN[C@H](CC(C)C)C(=O)N[C@H]1C(=O)N[C@@H](CC(N)=O)C(=O)N[C@H]2C(=O)N[C@H]3C(=O)N[C@H](C(=O)N[C@H](C(=O)O)c4cc(O)cc(O)c4-c4cc3ccc4O)[C@H](O)c3ccc(c(Cl)c3)Oc3cc2cc(c3O[C@@H]2O[C@H](CO)[C@@H](O)[C@H](O)[C@H]2O[C@H]2C[C@](C)(N)[C@H](O)[C@H](C)O2)Oc2ccc(cc2Cl)[C@H]1O	Streptococcus pyogenes	microbial growth	clinical isolate	MIC90	1 µg/mL (≈ 0.69 µM)
c1ccc(Oc2ccc(Nc3c4c(nc5ccccc35)CCC4)cc2)cc1	Leishmania infantum	parasite growth, MTT	promastigote	IC50	530 nM
NCCC(=O)Nc1ccccc1/N=c1\cc(-c2ccc3oc(N)nc3c2)oc2ccccc12	HCT-116	cell growth or viability, CCK-8	1 µM	inhibition	42.7%
C[C@@H]1O[C@@H](OC[C@H]2O[C@@H](Oc3c(-c4ccc(O)c(O)c4)oc4cc(O)cc(O)c4c3=O)[C@H](O)[C@@H](O)[C@@H]2O)[C@H](O)[C@H](O)[C@H]1O	Streptococcus mutans	microbial growth, disc diffusion	500 µg/disc	inhibition zone	14 mm
CS(=O)(=O)NCCC(=O)Nc1ccccc1/N=c1\cc(-c2ccc3nc(N)oc3c2)oc2ccccc12	HCT-116	cell growth or viability, CCK-8	1 µM	inhibition	3.17%
O=C(O[C@@H]1O[C@@H]2COC(=O)c3cc(O)c(O)c(O)c3-c3c(cc(O)c(O)c3O)C(=O)O[C@H]([C@H]1O)[C@@H]2O)c1cc(O)c(O)c(O)c1	Streptococcus mutans	microbial growth, broth dilution	24 h	MIC	200 µg/mL (≈ 315 µM)
NC(=O)C1CCCN1C(=O)Nc1ccccc1/N=c1\cc(-c2ccc3c(c2)OCCO3)oc2cc(F)ccc12 (stereo not drawn)	HCT-116	cell growth or viability, CCK-8	1 µM	inhibition	13.6%
C[C@@H]1[C@H](O)[C@@H](C)/C=C/C=C/C=C/C=C/C=C/C=C/C=C/[C@H](O[C@@H]2O[C@H](C)[C@@H](O)[C@H](N)[C@@H]2O)C[C@@H]2O[C@](O)(C[C@@H](O)C[C@@H](O)[C@H](O)CC[C@@H](O)C[C@@H](O)CC(=O)O[C@H]1C)C[C@H](O)[C@H]2C(=O)O	Leishmania infantum	parasite growth, MTT	promastigote	EC50	1500 nM
C[C@H](N)C(=O)Nc1ccccc1/N=c1\cc(-c2ccc3c(c2)OCCO3)oc2cc(F)ccc12	HCT-116	cell growth or viability, CCK-8	1 µM	inhibition	5.4%
COc1ccc(NC(=O)Nc2ccc(-c3cn(Cc4ccc(Cl)cc4)nn3)cc2)cc1	PC-9	cell growth or viability, CCK-8	50 µM, 72 h	viability	87.3%
CC(C)(C)[C@H](N)C(=O)Nc1ccccc1/N=c1\cc(-c2ccc3c(c2)OCO3)oc2ccccc12	HCT-116	cell growth or viability, CCK-8	1 µM	inhibition	14.6%
C=C[C@]1(C)C[C@@H](OC(=O)CS[C@@H]2C[C@H]3CC[C@@H](C2)N3C)[C@]2(C)[C@H](C)CC[C@]3(CCC(=O)[C@H]32)[C@@H](C)[C@@H]1O	Streptococcus pyogenes	microbial growth	clinical isolate	MIC90	0.0312 µg/mL (≈ 0.0604 µM)
NCC(=O)Nc1ccccc1/N=c1\cc(-c2ccc3c(c2)OCO3)oc2ccccc12	HCT-116	cell growth or viability, CCK-8	1 µM	inhibition	4.94%
O=c1oc2c(O)c(O)cc3c(=O)oc4c(O)c(O)cc1c4c23	Streptococcus mutans	microbial growth, broth dilution	24 h	MIC	100 µg/mL (≈ 331 µM)
